Screens (PubChem)
pPAFAH FP inh – pPAFAH (human) enzyme inhibition; inhibition, % at 3.39 µM; Q13093; actives 1.5% (n = 330,000); recombinant pPAFAH, FP-rhodamine probe fluorescence polarization;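 active = inhibition above the mean inhibition across the screen plus 3 SD, cut at about 25% in these data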;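 also: inhibitors block binding of the rhodamine activity-based probe so polarization drops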
Target sequence (Q13093 whole entry, looked up): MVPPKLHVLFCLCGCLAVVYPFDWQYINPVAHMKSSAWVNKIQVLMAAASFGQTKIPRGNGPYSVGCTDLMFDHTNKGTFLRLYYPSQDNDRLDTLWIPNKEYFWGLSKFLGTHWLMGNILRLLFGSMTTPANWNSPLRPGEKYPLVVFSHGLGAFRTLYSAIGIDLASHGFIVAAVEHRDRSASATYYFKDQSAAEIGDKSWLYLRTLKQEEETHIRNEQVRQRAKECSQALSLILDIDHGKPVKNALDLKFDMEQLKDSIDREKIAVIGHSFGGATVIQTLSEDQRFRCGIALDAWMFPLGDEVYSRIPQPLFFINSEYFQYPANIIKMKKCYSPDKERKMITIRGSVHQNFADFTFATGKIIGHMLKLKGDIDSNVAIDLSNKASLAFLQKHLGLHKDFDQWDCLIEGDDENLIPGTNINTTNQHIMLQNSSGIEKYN
ASAP1 inh – inhibitors of human ASAP1 ArfGAP activity; inhibition, % at 16.5 µM; ASAP1-stimulated ARF1 GTP hydrolysis, GDP FP detection; Q9ULH1; AID 624377; actives 0.19% (n = 360,000); in the data active = inhibition above about 25%
ARFGAP1 inh – inhibitors of rat ARFGAP1. Q62848. Arfgap1-stimulated ARF1 GTP hydrolysis, GDP FP detection. inhibition, % at 16.5 µM. actives 0.26% (n = 360,000);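 active = inhibition above a per-plate limit, mean inhibition of low control wells plus 3 SD, cut at about 25% in these data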
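Material – truncated rat Arfgap1 GAP domain · Buffer or medium – HEPES-based buffer, pH 7.5 · Reagent – human ARF1(Δ1-17)-GTP substrate · Dosing – 16.5 µM single point, 1.26% DMSO · Schedule – GTP hydrolysis reaction 2 h at 25 °C · Technique – GDP detection by fluorescence polarization · Benchmarks – No-Arfgap1 wells (100%) versus DMSO full-reaction wells (0%) · Repeats – single replicate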
PAFAH1B2 FP inh – inhibitors of human PAFAH1B2; actives 1.2% (n = 340,000); AID 492953; inhibition, % at 3.39 µM; recombinant PAFAH1B2, FP-rhodamine activity probe, fluorescence polarization;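 active = inhibition above the mean of all tested compounds plus 3 SD, cut at about 24% in these data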
PAFAH1B3 inh – PAFAH1B3 (human) inhibition | inhibition, % at 3.39 µM | AID 492972 | recombinant PAFAH1B3, FP-rhodamine probe, fluorescence polarization | Q15102 | actives 0.28% (n = 340,000);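 active = inhibition above the screen-wide average of all tested compounds plus 3 SD, cut at about 25% in these data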
PAFAH2 inh – PAFAH2 (human) inhibition; actives 0.99% (n = 340,000); Q99487; AID 492956; inhibition, % at 3.39 µM; recombinant PAFAH2, FP-rhodamine activity probe, fluorescence polarization;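 active = inhibition above the mean over all tested compounds plus 3 SD, cut at about 30% in these data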;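 also: inhibitors block probe labeling of enzyme so polarization drops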
Hits are given with their value; n = inactive; x = not tested or not shown; ! = a repeat was not active. A selection: hits, their analogues and other compounds. The true share with any hit is near 2.8%.

SMILES	pPAFAH FP inh	ASAP1 inh	ARFGAP1 inh	PAFAH1B2 FP inh	PAFAH1B3 inh	PAFAH2 inh
O=C(CCl)N1c2ccccc2Oc2ccc3ccccc3c21	x	n	n	n	29.6	30.3
O=c1cc(-c2ccc(Cl)c(Cl)c2)[nH][nH]1	26	n	n	n	n	n
CCOC(=O)N1CCN(C(=O)c2ccccc2NC(=O)COc2ccccc2)CC1	n	n	n	49	n	n
N=c1c(S(=O)(=O)c2ccccc2)cc2c(=O)n3ccccc3nc2n1Cc1ccco1	26	n	n	n	n	n
COc1ccccc1NS(=O)(=O)c1cc([N+](=O)[O-])ccc1N/N=C/c1c[nH]c2ccccc12	n	n	n	n	n	n
CC1CCC2(CC1)NC(=O)N(CC(=O)Nc1sc3c(c1C(N)=O)CCC3)C2=O (stereo unspecified)	25	n	n	n	n	n
N#Cc1c(-c2c(Cl)cccc2Cl)noc1/C=C/Nc1ccc(C(=O)O)cc1	25	n	n	n	n	n
CCOc1ccc(N(CC(=O)NCCSCc2ccccc2)S(=O)(=O)c2ccccc2)cc1	28	n	n	n	n	n
CCOc1ccc(/C=C/C(=O)OCC(=O)Nc2cccc(S(=O)(=O)N3CCCC3)c2)cc1	n	n	n	n	n	n
Cc1cc(NC(=O)COC(=O)c2c(Cl)cccc2Cl)no1	n	n	n	n	n	n
O=C(NCC1CCCO1)c1onc(CSc2ccc(Cl)cc2)c1C(=O)O (stereo unspecified)	n	n	n	25	n	n
O=C(O)c1ccc(NCc2ccc3c(c2)OCO3)cc1	n	n	n	24.8	n	n
CCc1ccc2[nH]c3nc(N/N=C/c4ccc(O)cc4O)nnc3c2c1	28	n	n	n	26	n
COc1cc(OC)cc(-c2noc([C@@H]3O[C@H](CO)[C@H](O)[C@H](O)[C@H]3O)n2)c1	x	n	n	x	x	x
COc1ccccc1CNS(=O)(=O)c1cc(-c2cc(C)no2)ccc1C(C)C	n	n	n	n	n	n
Cc1ccc(C(C)C)c(OCc2ccc(C(=O)N/N=C/c3ccc(C(=O)O)cc3)cc2)c1	n	n	n	n	n	n
CCN(CC)CCNC(=O)CCN1N=C(c2ccccc2)CCC1=O	n	n	n	n	n	n
CC(C)CCC(CCNCc1ccccn1)c1ccc2c(c1)OCO2 (stereo unspecified)	n	n	n	n	n	n
C[C@@H]1CN([C@H](C)CO)C(=O)CCCn2nncc2CO[C@H]1CN(C)S(=O)(=O)c1ccc2ccccc2c1	x	n	n	x	x	x
CN1CCN(S(=O)(=O)c2ccc(Cl)cc2)CC1	n	n	n	25!	n	n
CCCCC(=O)N(C)c1c(CC)nc2c(OCCC)cccn12	x	n	n	x	x	x
Cc1cc(NC(=O)CCS(=O)(=O)c2nc(-c3ccccc3)cc(C(F)(F)F)n2)no1	n	n	n	n	n	n
COc1ccc(NS(=O)(=O)c2cc([N+](=O)[O-])ccc2N/N=C\c2c(C)[nH]c3ccccc23)cc1	n	n	n	n	n	n
COCCCNc1cc(C)nc2ccccc12	n	n	n	n	n	n
CC(C)(C)c1ccc(OCCC(=O)OCC(=O)NCc2ccccc2)cc1	26	n	n	n	n	n
SMILES	pPAFAH FP inh	ASAP1 inh	ARFGAP1 inh	PAFAH1B2 FP inh	PAFAH1B3 inh	PAFAH2 inh
O=C(c1cc([N+](=O)[O-])ccc1N1CCN(S(=O)(=O)c2ccc(Cl)c(Cl)c2)CC1)N1CCOCC1	n	n	n	37	n	n
CN1CCN(CCCNC(=O)c2ccc(/C=C3\Sc4ccccc4N(Cc4ccc(F)cc4)C3=O)cc2)CC1	x	n	n	n	n	n
Cc1nn(CC(=O)NCC2CCCO2)c(C)c1[N+](=O)[O-] (stereo unspecified)	n	n	n	n	n	n
O=C(COC(=O)CCC1CCCC1)Nc1ccc(Cl)cc1F	27	n	n	n	n	n
O=C(c1ccc2c(=O)n3c(nc2c1)CCCCC3)N1CCN(c2cccc(Cl)c2)CC1	n	n	n	n	n	n
Cc1ccc(S(=O)(=O)NC[C@H]2O[C@@H](n3ccc(N)nc3=O)[C@H](O)[C@@H]2O)s1	x	n	n	x	x	x
COc1ccc(/C=C2\C(=O)ON=C2c2ccccc2)cc1	n	n	n	n	n	n
COc1ccc(C=NNc2ccc([N+](=O)[O-])cc2S(=O)(=O)Nc2ccccc2C(=O)O)cc1OC	33	n	n	n	n	n
CC(OC(=O)c1cccs1)C(=O)NC1CC1 (stereo unspecified)	n	n	n	n	n	n
